In ChEMBL document CHEMBL1149468, “Pyridobenzodiazepines: a novel class of orally active, vasopressin V2 receptor selective agonists” (Bioorg Med Chem Lett, 2006):
Calls of active or inactive are those of the source. No cut-off for these calls is given here. Bridge positions count the residues as written; N and C are the ends. Square brackets hold non-standard residues; d marks the D form. Peptide text beside a SMILES is read from it. Orn = NCCC[C@H](N)C(=O)O; Mpa = O=C(O)CCS

Assays:
[1] = molecular target: Vasopressin V1a receptor (Rattus norvegicus) (UniProt P30560); test: Agonist activity at V1a receptor indicated by production of contractions in rat tail arteries; type: functional, tissue-based
Sequence of Vasopressin V1a receptor (Rattus norvegicus) (P30560 whole entry, looked up): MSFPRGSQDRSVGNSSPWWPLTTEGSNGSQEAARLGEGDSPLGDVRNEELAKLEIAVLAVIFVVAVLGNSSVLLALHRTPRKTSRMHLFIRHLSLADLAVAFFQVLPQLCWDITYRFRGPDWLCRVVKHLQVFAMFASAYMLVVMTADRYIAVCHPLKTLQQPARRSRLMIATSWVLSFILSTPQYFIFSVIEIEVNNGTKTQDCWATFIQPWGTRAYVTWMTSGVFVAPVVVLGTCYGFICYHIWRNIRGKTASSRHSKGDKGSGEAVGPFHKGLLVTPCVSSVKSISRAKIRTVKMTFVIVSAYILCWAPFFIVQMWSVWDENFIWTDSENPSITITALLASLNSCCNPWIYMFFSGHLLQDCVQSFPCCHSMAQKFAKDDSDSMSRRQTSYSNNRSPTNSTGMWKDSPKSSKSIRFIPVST

Vasopressin V1a receptor [2] = molecular target: Vasopressin V1a receptor (Rattus norvegicus, UniProt P30560); test: Antagonism of AVP-induced response at V1a receptor in isolated rat tail arteries; type: functional, tissue-based
Sequence of Vasopressin V1a receptor (Rattus norvegicus, UniProt P30560) (P30560 whole entry): as the sequence (P30560 whole entry, looked up) above

Vasopressin V2 receptor [3] = molecular target: T1, Vasopressin V2 receptor (Homo sapiens, UniProt P30518); test: Binding to human V2 receptor expressed in LV2 cells by cAMP production; type: functional, cell-based
T1 sequence (P30518 whole entry): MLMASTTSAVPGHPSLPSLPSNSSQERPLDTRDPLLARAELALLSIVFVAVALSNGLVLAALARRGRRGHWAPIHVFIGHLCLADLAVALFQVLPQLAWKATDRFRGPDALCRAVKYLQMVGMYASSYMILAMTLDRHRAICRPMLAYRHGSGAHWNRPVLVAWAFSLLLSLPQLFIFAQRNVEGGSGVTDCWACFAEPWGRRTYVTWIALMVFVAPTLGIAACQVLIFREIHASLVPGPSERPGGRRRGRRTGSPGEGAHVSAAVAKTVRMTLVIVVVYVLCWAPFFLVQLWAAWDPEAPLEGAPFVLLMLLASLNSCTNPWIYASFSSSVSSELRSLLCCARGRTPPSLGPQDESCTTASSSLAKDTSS

Vasopressin V1a receptor [4] = molecular target: T2, Vasopressin V1a receptor (Homo sapiens, UniProt P37288); test: Displacement of [3H]AVP from human V1a receptor expressed in CHO cells; type: cell-based
Procedure, shortened: (§1)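 Inhibition of [3H]AVP binding to membranes from CHO cells expressing human V1a receptors or from LV2 cells transfected with human V2 receptors; IC50 values are means of two to five (or three) experiments.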
Target sequence in this assay (P37288 whole entry): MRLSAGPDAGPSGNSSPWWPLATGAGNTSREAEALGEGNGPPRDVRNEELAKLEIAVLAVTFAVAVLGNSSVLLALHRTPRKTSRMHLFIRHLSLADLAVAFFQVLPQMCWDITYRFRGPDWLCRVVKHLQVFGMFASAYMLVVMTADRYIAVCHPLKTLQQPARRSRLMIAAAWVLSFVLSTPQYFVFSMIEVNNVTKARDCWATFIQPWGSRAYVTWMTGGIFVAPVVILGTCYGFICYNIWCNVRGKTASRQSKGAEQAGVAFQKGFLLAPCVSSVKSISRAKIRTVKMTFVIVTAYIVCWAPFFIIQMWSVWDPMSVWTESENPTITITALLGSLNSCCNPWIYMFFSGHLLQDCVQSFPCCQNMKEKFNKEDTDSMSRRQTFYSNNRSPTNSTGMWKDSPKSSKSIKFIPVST

Vasopressin V2 receptor [5] = molecular target: T1, Vasopressin V2 receptor; test: Displacement of [3H]AVP from human V2 receptor transfected in LV2 cells; type: cell-based; procedure, shortened: as §1
[6] = molecular target: T3, Oxytocin receptor (Rattus norvegicus) (UniProt P70536); test: Agonist activity at OT receptor indicated by production of contractions in rat uterine strips; type: functional
T3 sequence (whole entry): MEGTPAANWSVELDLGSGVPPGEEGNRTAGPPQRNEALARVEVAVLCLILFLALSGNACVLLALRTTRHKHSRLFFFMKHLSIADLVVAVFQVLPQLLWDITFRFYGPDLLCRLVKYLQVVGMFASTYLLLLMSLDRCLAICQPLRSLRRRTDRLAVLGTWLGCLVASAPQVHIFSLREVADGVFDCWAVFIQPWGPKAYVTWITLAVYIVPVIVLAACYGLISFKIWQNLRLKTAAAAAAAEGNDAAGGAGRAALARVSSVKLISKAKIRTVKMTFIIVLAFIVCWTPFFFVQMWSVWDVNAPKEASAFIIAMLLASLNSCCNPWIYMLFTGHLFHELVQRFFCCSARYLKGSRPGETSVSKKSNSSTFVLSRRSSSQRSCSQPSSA

Rattus norvegicus [7] = test: Antidiuretic effect measured as decrease in urine volume over control in water-loaded Sprague-Dawley rat at 10 mg/kg, po; type: functional; set-up: Activity: scale not given: the % may be the effect or the level left; conditions: for ED50: Rattus norvegicus, Sprague-Dawley, Urine; for Activity: dose 10 mg/kg
Procedure, shortened: (§2)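 Conscious water-loaded rats dosed orally; 30 min later stomachs gavaged with deionized water, 30 mL/kg. Urine collected over 4 h for volume; osmolality by cryoscopic osmometer; Na+, K+, Cl- by ion-selective electrodes. Expressed as percent change versus control at the stated dose (screening dose 10 mg/kg po).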

Oxytocin receptor = molecular target: T4, Oxytocin receptor (Rattus norvegicus, UniProt P70536); test: Antagonism of OT-induced response at OT receptor in rat uterine strips; type: functional
T4 sequence (P70536 whole entry): T3 sequence (whole entry)

Rattus norvegicus [8] = test: Antidiuretic effect measured as increase in osmolality over control in water-loaded Sprague-Dawley rat at 10 mg/kg, po; type: functional, Urine; procedure, shortened: as §2
Vasopressin V2 receptor [9] = molecular target: T1, Vasopressin V2 receptor; test: Displacement of [3H]AVP from human V2 receptor transfected in LV2 cells at 300 nM; type: cell-based
Procedure, shortened: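 Inhibition of [3H]AVP binding to membranes of LV2 cells transfected with human V2 receptors, reported as percent inhibition at 300 nM.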

Vasopressin V1a receptor [10] = molecular target: T2, Vasopressin V1a receptor; test: Displacement of [3H]AVP from human V1a receptor expressed in CHO cells at 1 uM; type: cell-based
Target sequence in this assay (P37288 whole entry, looked up): as the sequence (P37288 whole entry) above

Vasopressin V1a receptor [11] = molecular target: T2, Vasopressin V1a receptor; test: Displacement of [3H]AVP from human V1a receptor expressed in CHO cells at 0.1 uM; type: cell-based
Target sequence in this assay (P37288 whole entry, looked up): as the sequence (P37288 whole entry) above

Vasopressin V1a receptor [12] = molecular target: T2, Vasopressin V1a receptor; test: Displacement of [3H]AVP from human V1a receptor expressed in CHO cell membrane at 10 uM; type: cell membranes
Target sequence in this assay (P37288 whole entry, looked up): as the sequence (P37288 whole entry) above

| Compound | IC50 (Vasopressin V2 receptor [5]) [µM] | inhibition (Vasopressin V2 receptor [9]) [%] | Activity (Rattus norvegicus [7]) [%] | Activity (Rattus norvegicus [8]) [%] | also measured |
| --- | --- | --- | --- | --- | --- |
| CCOc1ccc(C[C@H]2NC(=O)CCSSC[C@@H](C(=O)N3CCC[C@H]3C(=O)N[C@@H](CCCN)C(=O)NCC(N)=O)NC(=O)[C@H](CC(N)=O)NC(=O)[C@H]([C@@H](C)O)NC(=O)[C@H]([C@@H](C)CC)NC2=O)cc1 [ATOSIBAN] ([Mpa][dY](Et)ITNCP[Orn]G-NH2; disulfide 1-6) |  |  |  |  | IC50 (Oxytocin receptor): 0.012 µM |
| O=C(c1ccc(-n2ccc(-c3ccncc3)n2)cc1Br)N1Cc2cccnc2Nc2ccccc21 |  | 26 | 24 | 11 |  |
| Cc1n[nH]c(-c2ccc(C(=O)N3Cc4cccnc4Nc4ccccc43)c(Cl)c2)n1 |  |  | 86 | 516 |  |
| CC(C)(C)c1ccn(-c2ccc(C(=O)N3Cc4cccnc4Nc4ccccc43)c(C(F)(F)F)c2)n1 |  | 26 | 6 | -7 |  |
| CN1c2ccccc2N(C(=O)c2ccc(-c3ccn(C)n3)cc2Cl)Cc2cccnc21 |  |  | 10 | -11 |  |
| Cc1ccnn1-c1ccc(C(=O)N2Cc3cccnc3Nc3ccccc32)c(C(F)(F)F)c1 | 0.413 |  | 25 | 4 | inhibition (Vasopressin V1a receptor [11]): 11% |
| O=C(c1ccc(-n2ccc(C(F)(F)F)n2)cc1C(F)(F)F)N1Cc2cccnc2Nc2ccccc21 |  | -7 | 69 | 183 |  |
| Cn1ccc(-c2ccc(C(=O)N3Cc4cccnc4Nc4ccccc43)c(Cl)c2)n1 | 0.183 |  | 76 | 134 | IC50 (Vasopressin V1a receptor [4]): 1.78 µM |

Continued, in another order:

| IC50 (Vasopressin V2 receptor [5]) [µM] | inhibition (Vasopressin V2 receptor [9]) [%] | Compound | Activity (Rattus norvegicus [7]) [%] | Activity (Rattus norvegicus [8]) [%] | also measured |
| --- | --- | --- | --- | --- | --- |
| 0.493 |  | Cc1ccn(-c2ccc(C(=O)N3Cc4cccnc4Nc4ccccc43)c(C(F)(F)F)c2)n1 | 87 | 239 | Activity [1]: inactive; IC50 (Vasopressin V1a receptor [2]): > 30 µM; EC50 (Vasopressin V2 receptor [3]): 0.00167 µM; IC50 (Vasopressin V1a receptor [4]): 5.95 µM; Activity [6]: inactive; ED50 (Rattus norvegicus [7]): 0.1 mg/kg; IC50 (Oxytocin receptor): 1.26 µM |
| 0.39 |  | Cc1ccnn1-c1ccc(C(=O)N2Cc3cccnc3Nc3ccccc32)c(Cl)c1 | 61 | 189 |  |
| 0.0915 |  | Cc1ccn(-c2ccc(C(=O)N3Cc4cccnc4Nc4ccccc43)c(Cl)c2)n1 | 80 | 172 | inhibition (Vasopressin V1a receptor [10]): 38% |
| 0.296 |  | Cc1ccn(-c2ccc(C(=O)N3Cc4cccnc4Nc4ccccc43)c(Br)c2)n1 | 85 | 247 | inhibition (Vasopressin V1a receptor [10]): 30% |
| 0.933 |  | Cc1ccn(-c2ccc(C(=O)N3Cc4cccnc4Nc4ccccc43)c(F)c2)n1 | 59 | 272 |  |
|  | 5 | Cc1ccn(-c2cc(F)ccc2C(=O)N2Cc3cccnc3Nc3ccccc32)n1 | 63 | 177 |  |
| 0.475 |  | Cc1ccn(-c2ccc(C(=O)N3Cc4cccnc4N(C)c4ccccc43)c(Cl)c2)n1 | 71 | 275 | inhibition (Vasopressin V1a receptor [10]): 20% |
| 0.08 |  | Cc1ccn(-c2ccc(C(=O)N3Cc4cccn4Cc4ccccc43)c(Cl)c2)n1 | 74 | 286 | EC50 (Vasopressin V2 receptor [3]): 0.00074 µM; IC50 (Vasopressin V1a receptor [4]): 0.778 µM; ED50 (Rattus norvegicus [7]): 0.14 mg/kg |
|  | 10 | Cc1ccn(-c2ccc(C(=O)N3Cc4cccnc4N(C)c4ccccc43)c(C(F)(F)F)c2)n1 | 72 | 198 | inhibition (Vasopressin V1a receptor [12]): 32% |
|  | 13 | O=C(c1ccc(-n2ccc(C(F)(F)F)n2)cc1Cl)N1Cc2cccnc2Nc2ccccc21 | 72 | 162 |  |
